Molecules are shown by their SMILES. Active and inactive are the calls of the source. No cut-off for these calls is given here. Bounds are passed on as bounds.

Usually IC50 stands for the concentration needed to halve the response being measured.

For one experiment, the system named is BMEC. Kind of experiment: Antiproliferative activity against bovine BMEC. To be noted: Bos taurus. The format is functional, cell-based. In short, it runs like this:
(§1)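 Cells plated, then exposed 24 h after seeding to graded drug concentrations for 24 h. Drug removed, 48 h recovery in drug-free medium, surviving cells stained with sulforhodamine B (OD 564). […] BMEC: primary bovine adrenal cultures in DMEM, 20% FCS, heparin, brain extract.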

Another experiment deals with MCF7. Description: Antiproliferative activity against human MCF7 cells. Type of experiment: functional, cell-based. In short, it runs like this: as §1
In experiment [1] the test system is A2780. Description: Antiproliferative activity against human A2780 cells. Type of experiment: functional, cell-based. In short, it runs like this: as §1
The next experiment relates to HCT-116. Kind of experiment: Antiproliferative activity against human HCT116 cells. The format is functional, cell-based. In short, it runs like this:
as §1

Experiment [2] has as its system NCI-H460. Description: Antiproliferative activity against human H460 cells. The format is functional, cell-based. In short, it runs like this:
as §1

A further experiment deals with HUVEC. Kind of experiment: Antiproliferative activity against human HUVEC. The format is functional, cell-based. In short, it runs like this:
as §1

The next experiment deals with IGROV-1. Kind of experiment: Antiproliferative activity against human IGROV1 cells. The format is functional, cell-based. In short, it runs like this:
as §1

The test system of experiment [3] is NCI-H460. Kind of experiment: Antitumor activity in CD1 mice implanted with NCI-H460 xenografts at 60 mg/kg, po. The arrangement: dose 60 mg/kg. To be noted: Homo sapiens. The format is functional, organism-based. In short, it runs like this: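 NCI-H460 cells (3.0 × 10⁶ in HBSS) injected sc into right flank of female CD-1 nude mice; groups of eight once tumors reached ~30 mg (day 5). Oral 60 mg/kg twice daily, 5 days/week for 3 weeks; controls got vehicle. Caliper volumes (length × width²/2) twice weekly; toxicity scored as % max body-weight loss; Mann-Whitney U test.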

Another experiment relates to MeWo. Kind of experiment: Antiproliferative activity against human MeWo cells. The format is functional, cell-based. In short, it runs like this: as §1
The subject of another experiment is MCF7-DOX. Kind of experiment: Antiproliferative activity against doxorubicin-resistant human MCF7-dx cells. Type of experiment: functional, cell-based. In short, it runs like this: as §1
Experiment [4] relates to A2780. Description: Antiproliferative activity against doxorubicin-resistant human A2780-dx cells. Type of experiment: functional, cell-based. In short, it runs like this: as §1
In experiment [5] the test system is NCI-H460. Kind of experiment: Cell cycle arrest in NCI-H460 cells by accumulation at G1/0 phase cell at 3 nM post 24 hrs treatment. The format is functional, Homo sapiens.
Experiment [6] has as its system NCI-H460. Kind of experiment: Cell cycle arrest in NCI-H460 cells by accumulation at G2/M phase cell at 3 nM post 24 hrs treatment.
The test system of experiment [7] is NCI-H460. Description: Cell cycle arrest in NCI-H460 cells by accumulation at S phase cell at 3 nM post 24 hrs treatment.
In experiment [8] the test system is NCI-H460. Description: Cell cycle arrest in NCI-H460 cells by accumulation at G1/0 phase cell at 3 nM post 24 hrs treatment and 24 hrs recovery. The format is functional, Homo sapiens.
Experiment [9] deals with NCI-H460. Description: Cell cycle arrest in NCI-H460 cells by accumulation at G2/M phase cell at 3 nM post 24 hrs treatment and 24 hrs recovery.
For experiment [10], the system named is NCI-H460. Description: Cell cycle arrest in NCI-H460 cells by accumulation at S phase cell at 3 nM post 24 hrs treatment and 48 hrs recovery.
The test system of experiment [11] is NCI-H460. Description: Cell cycle arrest in NCI-H460 cells by accumulation at S phase cell at 3 nM post 24 hrs treatment and 24 hrs recovery.
The subject of experiment [12] is NCI-H460. Kind of experiment: Cell cycle arrest in NCI-H460 cells by accumulation at G2/M phase cell at 3 nM post 24 hrs treatment and 48 hrs recovery.
The subject of experiment [13] is NCI-H460. Description: Cell cycle arrest in NCI-H460 cells by accumulation at G1/0 phase cell at 3 nM post 24 hrs treatment and 48 hrs recovery. The format is functional, Homo sapiens.

In turn, `COc1cc(/C=C\c2cc(O)c3cc(C)oc3c2)cc(OC)c1OC` came in with a half-inhibitory concentration (IC50) in the experiment on BMEC of 93 nM.
`COc1cc(/C=C/c2ccc3cc[nH]c3c2)cc(OC)c1OC`: the midpoint of inhibition in the experiment with BMEC, the IC50, lay at 1900 nM.
Take `COc1cc(/C=C/c2cc(O)c3c(-c4ccccc4)csc3c2)cc(OC)c1OC`: the IC50 in the experiment with BMEC is more than 20000 nM.
In turn, `COc1cc(/C=C/c2cc(OC)c3ccoc3c2)cc(OC)c1OC` came in with a 50% inhibitory concentration (IC50) with BMEC of 75000 nM.
Compound `COc1cc(/C=C\c2cc(O)c3cc(C)sc3c2)cc(OC)c1OC` returned a 50% inhibitory concentration (IC50) with BMEC of 23 nM.
In the case of `COc1cc(/C=C/c2cc(O)c3cc(-c4ccccc4)oc3c2)cc(OC)c1OC`, the IC50 in the experiment on BMEC was more than 20000 nM.
In the experiment on BMEC, `COc1cc(/C=C/c2cc(O)c3cc(C)sc3c2)cc(OC)c1OC` returned an IC50 of 840 nM.
For the compound `COc1cc(/C=C\c2cc(OP(=O)(O)O)c3ccsc3c2)cc(OC)c1OC`, the half-inhibitory concentration (IC50) in the experiment with MCF7 amounted to 639 nM; in the experiment on A2780 [1], 500 nM; in the experiment with HCT-116 it was 3000 nM; in the experiment with NCI-H460 [2] it was 620 nM; with HUVEC, 83 nM; with IGROV-1, 1610 nM. For the same compound, the IC50 in the experiment with MeWo stood at 830 nM; in the experiment with BMEC it was 640 nM; in the experiment with MCF7-DOX it was 487 nM; with A2780 [4] it was 750 nM. In addition, in the experiment on NCI-H460 [3], the result was Active.
`COc1cc(/C=C\c2cc(OC)c3ccoc3c2)cc(OC)c1OC` gave an IC50 with BMEC of 7500 nM.
For `COc1cc(/C=C\c2cc(O)c3cc(-c4ccccc4)oc3c2)cc(OC)c1OC`, the IC50 in the experiment with BMEC was more than 2000 nM.
For the compound `COc1cc(/C=C\c2cc(O)c3c(-c4ccccc4)csc3c2)cc(OC)c1OC`, the 50% inhibitory concentration (IC50) in the experiment on BMEC was more than 2000 nM.
In turn, `COc1cc(/C=C\c2cc(O)c3cc(-c4ccccc4)sc3c2)cc(OC)c1OC` showed a 50% inhibitory concentration (IC50) in the experiment with BMEC of 23000 nM.
On the same count and under the same terms, with `COc1cc(/C=C/c2cc(O)c3cc(C)oc3c2)cc(OC)c1OC` the figure was 12300 nM.
With `COc1ccc(/C=C\c2cc(OC)c(OC)c(OC)c2)cc1O` [COMBRETASTATIN A4], the IC50 in the experiment with MCF7 was 2 nM; in the experiment with A2780 [1] it was 2.19 nM; with HCT-116, 1.9 nM; in the experiment with HUVEC, 1.5 nM; in the experiment with IGROV-1 it was 10.3 nM; in the experiment with MeWo, 4 nM. The IC50 in the experiment with MCF7-DOX worked out at 2.3 nM; with A2780 [4], 1.66 nM. In addition, the Activity is on record as 8% with NCI-H460 [5]; 79% in the experiment on NCI-H460 [6]; 12% with NCI-H460 [7]; 62% with NCI-H460 [8]; 16% in the experiment on NCI-H460 [9]; 18% in the experiment on NCI-H460 [10]. Moreover, the Activity was determined as 22% in the experiment with NCI-H460 [11], 27% with NCI-H460 [12] and 55% with NCI-H460 [13].
Compound `COc1cc(/C=C\c2ccc3cc[nH]c3c2)cc(OC)c1OC` yielded a half-maximal inhibitory concentration (IC50) with BMEC of 28 nM.
In the experiment on BMEC, `COc1cc(/C=C/c2cc(O)c3cc(-c4ccccc4)sc3c2)cc(OC)c1OC` yielded an IC50 of 38000 nM.

(Values after ChEMBL document CHEMBL1147810, “Novel combretastatin analogues endowed with antitumor activity” (J Med Chem, 2006).)
